Results published in ChEMBL document CHEMBL1153796, “Isoprenylated chromone derivatives from the plant endophytic fungus Pestalotiopsis fici” (J Nat Prod, 2009).

How the values were obtained:
HeLa = assay: Cytotoxicity against human HeLa cells after 48 hrs by MTT assay; type: functional, cell-based
Method in brief: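 Cells plated at 10^4/well and allowed to attach overnight. Exposed to compound dilutions from DMSO stock (vehicle 0.2% DMSO) for 4 h at 37 °C, then grown 48 h in fresh DMEM. MTT at 0.5 mg/mL added for 3 h, formazan dissolved in DMSO, absorbance at 540 nm; 5-fluorouracil as positive control.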

[1] = system: Human immunodeficiency virus 1; assay: Antiviral activity against HIV1 infected human C8166 cells assessed as inhibition of viral replication after 4 days by p24 antigen capture ELISA; type: functional, organism-based; conditions: Human immunodeficiency virus 1, C8166, 96 h
MCF7 = assay: Cytotoxicity against human MCF7 cells after 48 hrs by MTT assay; type: functional, cell-based; conditions: MCF7, 48 h
C8166 = assay: Cytotoxicity against human C8166 cells after 4 days by MTT assay; type: cell-based; conditions: C8166, 96 h
Method in brief: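 C8166 cells seeded at 3 × 10^4/well with various compound concentrations in triplicate, 37 °C, 5% CO2, run alongside the HIV-1 assay.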

`O=c1[nH]cc(F)c(=O)[nH]1` [FLUOROURACIL] gave an IC50 (HeLa) of 10 µM.

`CC(C)=CC[C@]12O[C@H]1[C@@H](O)CC1=C2OC(C)(C)CC1=O` [PESTALOFICIOL F] was tested, and the EC50 [1] was > 100 µM, the IC50 (HeLa) was > 144 µM and the IC50 (MCF7) was > 144 µM.

For `COC(=O)c1cc(OC)cc(O)c1C(=O)c1c(O)cc(C)c(C2=CC(C)(C)Oc3c(CC=C(C)C)cc(O)cc32)c1O` [PESTALOFICIOL L], the EC50 [1] was > 100 µM, the IC50 (HeLa) was 8.7 µM and the IC50 (MCF7) was 17.4 µM.

With `CC(=O)OC1=CC(C)(C)Oc2c(CC=C(C)C)cc(O)cc21` [PESTALOFICIOL K] the EC50 [1] was 78.2 µM, the IC50 (HeLa) was 99.3 µM and the IC50 (MCF7) was > 132 µM.

With `CC(C)=CC=C1C2=C(C[C@H](O)[C@@H]1O)C(=O)CC(C)(C)O2` (mixture of isomers) the EC50 [1] was 89.2 µM, the IC50 (HeLa) was > 144 µM and the IC50 (MCF7) was > 144 µM.

`CC(C)=CCc1cc(O)cc2c1OC(C)(C)CC2=O` [PESTALOFICIOL J] was tested, and the EC50 [1] was 8 µM, the IC50 (HeLa) was 21.2 µM and the IC50 (MCF7) was > 154 µM. For the same compound, the CC50 (C8166) was > 100 µM.

In the case of `CC1(C)CC(=O)C2=C(O1)C1=C[C@@H](C(C)(C)O)O[C@H]1[C@@H](O)C2` [PESTALOFICIOL I], the EC50 [1] is reported as > 100 µM, the IC50 (HeLa) is reported as > 136 µM and the IC50 (MCF7) is reported as 136 µM.
